Converted amounts (≈) assume the structure as drawn.
Key:
[1] = tested on: Human immunodeficiency virus 1; test: Concentration of the required to protect CEM cells of Human T-lymphocyte against Cytopathogenicity of HIV-1(III-B) by 50%; format: functional, organism-based; conditions: Human immunodeficiency virus 1, CCRF-CEM
Procedure, shortened: (§1)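 CEM cells at 4 × 10⁵ cells/mL infected with HIV-1 (IIIB) or HIV-2 (ROD) at ~100 CCID₅₀/mL, then mixed with serial compound dilutions. Giant cell formation scored microscopically after 4 days. Triplicate assays.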

Human betaherpesvirus 5 [2] = test: The concentration required to reduce virus plaque formation by 50% was measured on AD-169 strains of human cytomegalovirus; format: functional, organism-based
HEL [3] = test: The minimum cytotoxic concentration was measured on Human Embryonic Lung (HEL) cells; format: functional
Procedure, shortened: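 Minimum toxic concentration is the lowest concentration giving a microscopically detectable change in morphology of normal HEL cells. Duplicate assays.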

Human alphaherpesvirus 3 [4] = test: The concentration required to reduce virus plaque formation by 50% was measured on YS/Rstrain of VZV expressing viral thymidine kinase(TK-); format: functional, organism-based
Human alphaherpesvirus 3 [5] = test: The concentration required to reduce virus plaque formation by 50% was measured on OKA strain of VZV expressing viral thymidine kinase(TK+); format: functional, organism-based
Human alphaherpesvirus 3 [6] = test: The concentration required to reduce virus plaque formation by 50% was measured on YS strain of VZV expressing viral thymidine kinase(TK+); format: functional, organism-based
HEL [7] = test: The concentration required to reduce cell growth by 50% was measured on Human Embryonic Lung (HEL) cells; format: functional
Procedure, shortened: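 HEL fibroblasts seeded at 5 × 10³ cells/well and grown 24 h, then given compound dilutions in duplicate. Cells counted with a Coulter counter after 3 days at 37 °C in 5% CO₂.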

Human alphaherpesvirus 3 [8] = test: The concentration required to reduce virus plaque formation by 50% was measured on 07/1 strain of VZV expressing viral thymidine kinase(TK-); format: functional, organism-based
Human betaherpesvirus 5 [9] = test: The concentration required to reduce virus plaque formation by 50% was measured on Davis strains of human cytomegalovirus; format: functional, organism-based
CCRF-CEM = test: The concentration required to reduce 50% cell viability on CEM cells of Human T-lymphocyte; format: functional
Procedure, shortened: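 Uninfected CEM cells exposed to compound dilutions. Triplicate assays.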

[10] = tested on: Human immunodeficiency virus 2; test: Concentration of the required to protect CEM cells of Human T-lymphocyte against Cytopathogenicity of HIV-2 by 50%; format: functional, organism-based; conditions: Human immunodeficiency virus 2, CCRF-CEM; procedure, shortened: as §1

Compound | EC50 [1] | IC50 (Human betaherpesvirus 5 [2]) | MCC (HEL [3]) | IC50 (Human alphaherpesvirus 3 [4]) | IC50 (Human alphaherpesvirus 3 [5]) | IC50 (Human alphaherpesvirus 3 [6]) | CC50 (HEL [7]) | IC50 (Human alphaherpesvirus 3 [8]) | IC50 (Human betaherpesvirus 5 [9]) | CC50 (CCRF-CEM) | EC50 [10]
O=C1c2ccccc2N(COCc2ccccc2)S(=O)(=O)N1Cc1ccccc1 | > 8 µg/mL | 8 µg/mL (≈ 19.6 µM) | > 50 µg/mL | > 5 µg/mL | 20 µg/mL (≈ 49 µM) | 20 µg/mL (≈ 49 µM) | > 50 µg/mL | > 5 µg/mL | 11 µg/mL (≈ 26.9 µM) | 25 µg/mL (≈ 61.2 µM) | > 8 µg/mL
O=C1c2ccccc2N(COCCO)S(=O)(=O)N1Cc1ccccc1 | > 40 µg/mL | > 20 µg/mL | > 50 µg/mL | > 20 µg/mL | 43 µg/mL (≈ 119 µM) | > 50 µg/mL | 125 µg/mL (≈ 345 µM) | 55 µg/mL (≈ 152 µM) | > 50 µg/mL | 89 µg/mL (≈ 246 µM) | > 40 µg/mL
CC(=O)OCCOCN1c2ccccc2C(=O)NS1(=O)=O | > 200 µg/mL | > 50 µg/mL | > 50 µg/mL | > 50 µg/mL | > 50 µg/mL | > 50 µg/mL | > 200 µg/mL | > 50 µg/mL | > 50 µg/mL | > 200 µg/mL | > 200 µg/mL
CC(=O)OCCOCN1C(=O)c2ccccc2NS1(=O)=O | > 200 µg/mL | > 50 µg/mL | > 50 µg/mL | > 50 µg/mL | > 50 µg/mL | > 50 µg/mL | > 200 µg/mL | > 50 µg/mL | > 50 µg/mL | > 200 µg/mL | > 200 µg/mL
O=C1c2ccccc2N(Cc2ccccc2)S(=O)(=O)N1COCc1ccccc1 | 15 µg/mL (≈ 36.7 µM) | 3.5 µg/mL (≈ 8.57 µM) | 20 µg/mL | 3 µg/mL (≈ 7.34 µM) | > 5 µg/mL | > 5 µg/mL | > 40 µg/mL | > 5 µg/mL | 3.7 µg/mL (≈ 9.06 µM) | 100 µg/mL (≈ 245 µM) | 20 µg/mL (≈ 49 µM)
C#CCOCN1c2ccccc2C(=O)N(Cc2ccccc2)S1(=O)=O | > 8 µg/mL | 12 µg/mL (≈ 33.7 µM) | 50 µg/mL | 13 µg/mL (≈ 36.5 µM) | 21 µg/mL (≈ 58.9 µM) | 24 µg/mL (≈ 67.3 µM) | > 50 µg/mL | 11 µg/mL (≈ 30.9 µM) | 12 µg/mL (≈ 33.7 µM) | 23 µg/mL (≈ 64.5 µM) | > 8 µg/mL
Nc1nc2c(ncn2COC(CO)CO)c(=O)[nH]1 [GANCICLOVIR] |  | 1.2 µg/mL (≈ 4.7 µM) | > 50 µg/mL |  |  |  | > 50 µg/mL |  | 1.9 µg/mL (≈ 7.44 µM) |  | 
O=C1c2ccccc2NS(=O)(=O)N1COCCO | > 40 µg/mL | > 50 µg/mL | > 50 µg/mL | > 50 µg/mL | > 50 µg/mL | > 50 µg/mL | 160 µg/mL (≈ 588 µM) | > 50 µg/mL | > 50 µg/mL | > 200 µg/mL | > 40 µg/mL
O=C1NS(=O)(=O)N(COCCO)c2ccccc21 | > 40 µg/mL | > 50 µg/mL | > 50 µg/mL | > 50 µg/mL | > 50 µg/mL | > 50 µg/mL | 112 µg/mL (≈ 411 µM) | > 50 µg/mL | > 50 µg/mL | 15 µg/mL (≈ 55.1 µM) | > 40 µg/mL
O=C(OCCOCN1c2ccccc2C(=O)N(Cc2ccccc2)S1(=O)=O)c1ccccc1 | > 40 µg/mL | 13 µg/mL (≈ 27.9 µM) | 50 µg/mL | 12 µg/mL (≈ 25.7 µM) | > 20 µg/mL | > 20 µg/mL | 17 µg/mL (≈ 36.4 µM) | > 20 µg/mL | > 20 µg/mL | 100 µg/mL (≈ 214 µM) | > 40 µg/mL
Nc1nc2c(ncn2COCCO)c(=O)[nH]1 [ACYCLOVIR] |  |  | > 50 µg/mL |  |  |  | > 200 µg/mL |  |  |  | 
CCCOCN1c2ccccc2C(=O)NS1(=O)=O | > 40 µg/mL | > 50 µg/mL | > 50 µg/mL | > 50 µg/mL | > 50 µg/mL | > 50 µg/mL | > 50 µg/mL | > 50 µg/mL | > 50 µg/mL | > 200 µg/mL | > 40 µg/mL
O=C1NS(=O)(=O)N(COCc2ccccc2)c2ccccc21 | > 40 µg/mL | > 50 µg/mL | > 50 µg/mL | > 50 µg/mL | > 50 µg/mL | > 50 µg/mL | > 50 µg/mL | > 50 µg/mL | > 50 µg/mL | > 200 µg/mL | > 40 µg/mL
O=C1c2ccccc2NS(=O)(=O)N1Cc1ccccc1 | > 200 µg/mL | > 20 µg/mL | 50 µg/mL | > 50 µg/mL | > 50 µg/mL | > 50 µg/mL | > 50 µg/mL | 48 µg/mL (≈ 166 µM) | > 20 µg/mL | > 200 µg/mL | > 200 µg/mL
CC(=O)OCCOCN1c2ccccc2C(=O)N(Cc2ccccc2)S1(=O)=O | > 40 µg/mL | > 20 µg/mL | 50 µg/mL | > 20 µg/mL | 42 µg/mL (≈ 104 µM) | > 50 µg/mL | 100 µg/mL (≈ 247 µM) | 44 µg/mL (≈ 109 µM) | > 50 µg/mL | 103 µg/mL (≈ 255 µM) | > 40 µg/mL

From ChEMBL document CHEMBL1132117, “Novel potential agents for human cytomegalovirus infection: synthesis and antiviral activity evaluation of benzothiadiazine dioxide acyclonucleosides” (J Med Chem, 1999)
